Source: article PMC3677025 (Pharmacological research : the official journal of the …, 2012)
One block for each compound: values may come before it.

Key:
[1] = biological target: T1, EphA4 (Mus musculus, UniProt Q03137); test: EphA4 AP binding to immobilized KYL peptide; conditions: for (% Inhib.) EphA4 KYL: screen, compounds at 10 μM; for inhibition at 10 µM: read-out: (% Inhib.) EphA4 KYL
Outline: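 Biotinylated KYL peptide (biotin on the lysine of a C-terminal GSGSK linker) was captured on streptavidin-coated wells, with coating in borate buffer pH 8.7. Test compound (10 μM in 1% DMSO for screening; varied concentrations for confirmation) was added with ~0.35 nM mouse EphA4 ectodomain–AP from NIH3T3 supernatant in TBST. Bound AP was read at 405 nm with 1 mg/ml p-nitrophenylphosphate in SEAP buffer pH 9.8, minus AP-only background. Percent inhibition was taken relative to no-compound wells.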

[2] = biological target: T1, EphA4; test: ELISA, ephrin-A5 AP binding to immobilized EphA4 Fc
Outline: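 Mouse EphA4 Fc was captured at 1 μg/ml on protein A wells. Ephrin-A5 AP (~0.01 nM for IC50) from HEK293 supernatant was added with test compound for 2 h in TBST and read with p-nitrophenylphosphate, minus Fc-only background. For reversibility, compound was incubated 2 h, washed 30 min, then ephrin-A5 AP added for 1 h. For mode of inhibition, ephrin-A5 AP was titrated per compound concentration and fitted one-site; Ki came from KD/Bmax versus inhibitor regression.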

[3] = biological target: T2, EphB4 (Mus musculus, UniProt P54761); test: ELISA, ephrin-B2 AP binding to immobilized EphB4 Fc; conditions: for IC50: read-out: IC50 ± SE EphB4 ephrin-B2
T2 sequence (P54761 16-539): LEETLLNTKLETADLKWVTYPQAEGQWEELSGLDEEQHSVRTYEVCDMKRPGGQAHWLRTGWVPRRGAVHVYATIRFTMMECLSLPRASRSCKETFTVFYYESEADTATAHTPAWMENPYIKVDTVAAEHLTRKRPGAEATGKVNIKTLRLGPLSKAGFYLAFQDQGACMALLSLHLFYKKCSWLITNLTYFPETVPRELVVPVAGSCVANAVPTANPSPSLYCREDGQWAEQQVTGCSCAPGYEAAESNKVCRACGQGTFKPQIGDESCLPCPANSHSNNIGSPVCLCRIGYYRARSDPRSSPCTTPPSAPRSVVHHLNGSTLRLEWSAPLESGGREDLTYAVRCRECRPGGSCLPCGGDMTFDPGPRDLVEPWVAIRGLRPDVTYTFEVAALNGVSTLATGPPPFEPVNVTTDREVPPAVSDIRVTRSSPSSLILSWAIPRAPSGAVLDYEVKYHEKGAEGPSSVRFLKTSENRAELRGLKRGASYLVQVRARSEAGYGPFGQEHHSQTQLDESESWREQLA

[4] = biological target: EphA2 (Mus musculus, UniProt Q03145); test: ELISA, ephrin-A5 AP binding to immobilized EphA2 Fc; conditions: read-out: IC50 ± SE EphA2 ephrin-A5
Sequence of EphA2 (Mus musculus, UniProt Q03145) (Q03145 26-538): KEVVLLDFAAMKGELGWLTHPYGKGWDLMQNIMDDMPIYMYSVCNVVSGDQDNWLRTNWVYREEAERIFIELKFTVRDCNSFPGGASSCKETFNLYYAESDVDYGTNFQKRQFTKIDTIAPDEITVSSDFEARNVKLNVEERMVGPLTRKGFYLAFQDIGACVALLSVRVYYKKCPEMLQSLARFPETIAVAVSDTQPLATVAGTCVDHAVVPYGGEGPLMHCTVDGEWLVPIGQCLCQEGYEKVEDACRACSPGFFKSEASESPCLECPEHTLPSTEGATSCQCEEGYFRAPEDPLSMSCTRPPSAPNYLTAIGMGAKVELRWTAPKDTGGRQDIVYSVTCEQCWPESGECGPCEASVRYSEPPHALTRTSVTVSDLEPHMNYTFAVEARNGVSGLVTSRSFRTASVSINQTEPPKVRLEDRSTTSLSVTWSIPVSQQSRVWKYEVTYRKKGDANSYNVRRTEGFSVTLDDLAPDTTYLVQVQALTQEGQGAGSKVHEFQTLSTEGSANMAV

[5] = biological target: EphA2 (Homo sapiens, UniProt P29317); test: Ephrin-A1 Fc-induced EphA2 phosphorylation in HUVECs; format: cell-based; conditions: at 50 μM
Sequence of EphA2 (Homo sapiens, UniProt P29317) (P29317 24-976): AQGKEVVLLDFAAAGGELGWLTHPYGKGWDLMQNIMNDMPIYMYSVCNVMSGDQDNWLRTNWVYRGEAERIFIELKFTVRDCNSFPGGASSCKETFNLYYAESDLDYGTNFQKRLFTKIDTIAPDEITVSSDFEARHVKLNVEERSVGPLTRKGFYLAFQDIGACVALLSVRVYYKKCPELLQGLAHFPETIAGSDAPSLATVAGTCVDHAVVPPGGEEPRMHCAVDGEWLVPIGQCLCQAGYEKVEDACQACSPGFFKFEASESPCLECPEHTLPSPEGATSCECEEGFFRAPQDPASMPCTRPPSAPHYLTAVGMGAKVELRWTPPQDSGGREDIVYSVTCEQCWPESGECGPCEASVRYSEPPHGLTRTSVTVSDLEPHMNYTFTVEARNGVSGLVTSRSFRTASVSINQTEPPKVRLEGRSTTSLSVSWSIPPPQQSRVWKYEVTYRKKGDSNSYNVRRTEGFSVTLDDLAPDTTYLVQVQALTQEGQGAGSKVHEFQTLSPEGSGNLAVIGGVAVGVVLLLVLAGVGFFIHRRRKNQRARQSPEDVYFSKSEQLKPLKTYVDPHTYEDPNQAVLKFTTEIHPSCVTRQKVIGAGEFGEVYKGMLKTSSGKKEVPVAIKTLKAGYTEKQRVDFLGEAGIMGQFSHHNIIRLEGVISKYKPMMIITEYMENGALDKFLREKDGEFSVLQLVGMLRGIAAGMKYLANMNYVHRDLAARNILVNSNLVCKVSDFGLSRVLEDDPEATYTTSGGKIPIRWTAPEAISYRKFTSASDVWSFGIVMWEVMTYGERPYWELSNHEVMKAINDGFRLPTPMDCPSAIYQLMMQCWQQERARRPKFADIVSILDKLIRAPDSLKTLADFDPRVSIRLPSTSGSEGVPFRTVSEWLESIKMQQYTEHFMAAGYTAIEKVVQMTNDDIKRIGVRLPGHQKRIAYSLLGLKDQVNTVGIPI
Outline: (§1)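 HUVECs were serum-starved 1–2 h and preincubated 15 min with 50 μM test compound (DMSO ≤0.4% final). They were then stimulated 20 min with 0.25 μg/mL ephrin-A1 Fc plus 1.5 μg/mL ephrin-B2 Fc (preclustered with 3-fold anti-Fc), or Fc, with compound present. Lysates were made in modified RIPA with NaF and pervanadate. EphA2 (1 μg antibody) and EphB4 (20 μg antibody) immunoprecipitates were immunoblotted for phosphotyrosine; lysates were probed for receptors and β-actin.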

[6] = tested on: Eph receptors; test: ELISA, ephrin binding to panel of EphA and EphB receptors; conditions: at 100 μM
[7] = biological target: T3, EphB4 (Homo sapiens, UniProt P54760); test: Ephrin-B2 Fc-induced EphB4 phosphorylation in HUVECs; format: cell-based; conditions: at 50 μM
T3 sequence (P54760 16-987): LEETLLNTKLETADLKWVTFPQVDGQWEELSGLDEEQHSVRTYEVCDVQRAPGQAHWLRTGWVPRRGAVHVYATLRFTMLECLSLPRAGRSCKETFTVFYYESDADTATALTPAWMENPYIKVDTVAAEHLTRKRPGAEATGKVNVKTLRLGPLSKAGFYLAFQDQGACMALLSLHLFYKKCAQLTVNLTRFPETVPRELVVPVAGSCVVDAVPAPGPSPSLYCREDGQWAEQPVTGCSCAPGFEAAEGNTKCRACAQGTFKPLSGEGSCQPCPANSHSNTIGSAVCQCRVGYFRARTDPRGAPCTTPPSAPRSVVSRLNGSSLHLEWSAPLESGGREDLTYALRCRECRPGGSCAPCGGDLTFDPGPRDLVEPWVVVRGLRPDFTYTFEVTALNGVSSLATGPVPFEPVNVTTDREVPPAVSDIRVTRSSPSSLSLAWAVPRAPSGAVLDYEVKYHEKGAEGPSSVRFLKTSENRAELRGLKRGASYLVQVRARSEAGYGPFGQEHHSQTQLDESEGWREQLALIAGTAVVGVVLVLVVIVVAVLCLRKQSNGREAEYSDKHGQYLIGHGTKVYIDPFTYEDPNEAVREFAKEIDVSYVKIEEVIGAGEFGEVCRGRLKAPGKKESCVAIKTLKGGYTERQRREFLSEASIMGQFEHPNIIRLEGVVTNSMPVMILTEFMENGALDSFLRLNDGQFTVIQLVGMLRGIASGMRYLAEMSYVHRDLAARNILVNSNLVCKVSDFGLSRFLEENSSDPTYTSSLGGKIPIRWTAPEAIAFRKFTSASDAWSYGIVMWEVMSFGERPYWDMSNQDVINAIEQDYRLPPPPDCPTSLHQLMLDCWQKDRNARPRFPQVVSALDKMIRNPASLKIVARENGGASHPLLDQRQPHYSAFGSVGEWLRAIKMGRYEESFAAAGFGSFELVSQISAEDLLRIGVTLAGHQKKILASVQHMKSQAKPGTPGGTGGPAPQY
Outline: as §1

[8] = tested on: EphB6; test: ELISA, ephrin-B2 AP binding to immobilized EphB6 Fc; conditions: at 100 μM
Outline: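 Eph receptor Fc fusions were immobilized at 1 μg/ml in TBST on protein A-coated wells. Diluted ephrin AP fusion supernatant from transiently transfected HEK293 cells was added for 2 h with or without test compound; for IC50 it was at approximately 0.01 nM. Bound AP was read with p-nitrophenylphosphate, minus Fc-only background. IC50 came from a variable-slope log(inhibitor)–response fit, bottom constrained to 0.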

[9] = tested on: HUVECs; test: Capillary-like tube formation assay, HUVECs on Matrigel; format: cell-based, human; conditions: at 10 μM, 18 hours
Outline: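 HUVECs (2.3 × 10⁴) were seeded on Matrigel-precoated wells in complete HUVEC medium containing test compound or DMSO control and grown for 18 h. Polygons were counted from phase-contrast images, 2–4 pictures from each of 3–6 wells. Counts were compared with DMSO-only wells by one-way ANOVA with Dunnett's post-hoc test.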

[10] = read-out: IC50 ± SE EphA4 ephrin-A5

T1 sequence (Q03137 20-547 limits assumed): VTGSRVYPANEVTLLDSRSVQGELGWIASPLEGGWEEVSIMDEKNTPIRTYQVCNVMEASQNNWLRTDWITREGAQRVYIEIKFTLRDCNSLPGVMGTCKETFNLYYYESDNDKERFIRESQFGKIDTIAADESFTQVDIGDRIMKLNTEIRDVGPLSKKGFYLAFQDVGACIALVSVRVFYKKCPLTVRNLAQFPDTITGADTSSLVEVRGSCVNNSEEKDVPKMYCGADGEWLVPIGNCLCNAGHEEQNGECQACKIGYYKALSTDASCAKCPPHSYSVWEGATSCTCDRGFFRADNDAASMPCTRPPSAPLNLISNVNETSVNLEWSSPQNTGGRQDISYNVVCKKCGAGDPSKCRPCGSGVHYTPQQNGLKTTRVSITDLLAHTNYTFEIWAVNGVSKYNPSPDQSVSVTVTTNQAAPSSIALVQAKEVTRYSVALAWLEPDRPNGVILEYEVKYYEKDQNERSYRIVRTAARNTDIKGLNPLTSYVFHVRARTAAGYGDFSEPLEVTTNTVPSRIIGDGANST

(% Inhib.) EphA4 KYL [1]: less than 40%
Compound: O=C(O)c1cc(O)c(=O)c2c(O)c(O)cc([C@H]3Oc4cc(O)cc(O)c4C[C@@H]3O)c2c1 [theaflavic acid]

IC50 [2]: > 200 µM
IC50 [1]: 190 ± 1.5 µM
inhibition at 10 µM [1]: < 40%
Compound: Oc1cc(O)c2c(c1)O[C@H](c1ccc(O)c(O)c1)[C@H](O)C2 [epicatechin]

(% Inhib.) EphA4 KYL [1]: less than 40%
Compound: O=C(O)c1cc(O)c(=O)c2c(O)c(O)cc([C@H]3Oc4cc(O)cc(O)c4C[C@H]3O)c2c1 [epitheaflavic acid]

(% Inhib.) EphA4 KYL [1]: 65%
Compound: theaflavin-3,3′-digallate [theaflavin-3,3′-digallate]

inhibition at 10 µM [1]: < 40%
Compound: O=c1c(O)cc([C@H]2Oc3cc(O)cc(O)c3C[C@H]2O)cc2c([C@H]3Oc4cc(O)cc(O)c4C[C@H]3O)cc(O)c(O)c12 [theaflavin]

Further lines, the compound ahead of its results:

Compound: O=C(O[C@@H]1Cc2c(O)cc(O)cc2O[C@@H]1c1ccc(O)c(O)c1)c1cc(O)c(O)c(O)c1 [epicatechin-3-monogallate, epicatechin-3-gallate]
IC50 [3]: > 200 µM
IC50 [4]: > 200 µM
IC50 [2, 10]: > 200 µM
IC50 ([1]; read-out: IC50 ± SE EphA4 KYL): 50 ± 6 µM
(% Inhib.) EphA4 KYL [1]: < 40%

Compound: epigallocatechin-3-gallate [EGCG]
inhibition of ephrin binding to EphB4 ([3]; at 100 μM): not detectably inhibited
IC50 [3]: > 200 µM
EphA2 phosphorylation in HUVECs [5]: does not strongly inhibit
IC50 [4]: > 200 µM
inhibition of ephrin-A5 binding to EphA4 ([2]; at 200 μM): ~ 25%
IC50 [2, 10]: > 200 µM
inhibition of ephrin binding to many Eph receptors [6]: 10–30%
EphB4 phosphorylation in HUVECs [7]: does not strongly inhibit
inhibition of ephrin binding to EphB6 [8]: not detectably inhibited
IC50 ([1]; read-out: IC50 ± SE EphA4 KYL): 15 ± 1.8 µM
(% Inhib.) EphA4 KYL [1]: < 40%
capillary-like tube formation [9]: significantly inhibits

Compound: O=C(O[C@@H]1Cc2c(O)cc(O)cc2O[C@@H]1c1cc(O)c(O)c(O)c1-c1c([C@H]2Oc3cc(O)cc(O)c3C[C@H]2OC(=O)c2cc(O)c(O)c(O)c2)cc(O)c(O)c1O)c1cc(O)c(O)c(O)c1 [2′,2‴-bisepigallocatechin digallate]
(% Inhib.) EphA4 KYL [1]: 76%

Compound: Oc1cc(O)c2c(c1)O[C@H](c1cc(O)c(O)c(O)c1)[C@H](O)C2 [epigallotechin, epigallocatechin]
IC50 [2]: > 200 µM
IC50 [1]: 44 ± 13 µM
inhibition at 10 µM [1]: < 40%

Compound: O=C(O[C@@H]1Cc2c(O)cc(O)cc2O[C@@H]1c1cc(O)c(O)c(O)c1-c1c([C@H]2Oc3cc(O)cc(O)c3C[C@H]2O)cc(O)c(O)c1O)c1cc(O)c(O)c(O)c1 [2′,2′-bisepigallocatechin monogallate]
inhibition at 10 µM [1]: 80%
